# Assay outcomes as filed in PubChem.
# Hits are enriched below; roughly 1.6% of the tested compounds scored in any of these assays.
# TPT1 inhibitor: blocks Candida albicans tRNA 2'-phosphotransferase; recombinant caTPT1, FP RNA substrate dephosphorylation; inhibition, % at 5 µM; 0.81% of 300,000 active; AID 1962;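 active = inhibition above the mean of all tested compounds plus 3 SD, set per screening campaign, cut at about 24% in these data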;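 note: plate controls were DMSO alone for no effect and ferristatin control at 100 nM for full effect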
# Rpn11 inh: Rpn11 (human) deubiquitinase inhibition; O00487; human 26S proteasome, Ub4-pepOG fluorescence polarization; 20S core pre-blocked with epoxomicin; inhibition, % at 20 µM; 0.59% of 360,000 active; AID 588493;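 active = inhibition at 20 µM, scaled to each plate's controls, above about 33%, limit read from the data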
# SENP1 inh: inhibitors of human SENP1 SUMO protease catalytic domain. Q9P0U3. recombinant SENP1 catalytic domain, CyPet-SUMO1-YPet FRET cleavage. inhibition, % at 10 µM. 0.21% of 360,000 active;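 active = inhibition at least 30% at 10 µM, raw YFP signal under a set limit, fluorescence ratio 0.5 to 1.5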;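 note: 0% = enzyme with DMSO and 100% = no enzyme wells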
#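 Compound: 10 µM single point, 0.5% DMSO; Test system: hSENP1 catalytic domain, recombinant; Timing: 50 min reaction at room temperature; Technique: FRET, CFP and YFP emission; Control set: no-enzyme wells low, DMSO-plus-enzyme wells high control.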
# HNF4A DNA FP: change in binding of human HNF4 alpha to DNA | activity change, % at 10 µM | 0.3% of 360,000 active | HNF4a-FITC DNA binding, fluorescence polarization, 1 h | AID 1224865 | P41235; in the data active = activity change above about 30%, passing the limit was not always enough
# CSN deneddyl inh: blocks human CSN-mediated cullin deneddylation; inhibition, % at 12.5 µM; AID 651999; Purified CSN, SCF-Nedd8-OG deneddylation, fluorescence polarization; 0.38% of 360,000 active; Q92905;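 active = pattern-corrected inhibition above about 35%, with an unprinted fluorescence ratio check between 0.5 and 1.5, limit read from the data, passing the limit was not always enough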;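 note: 0% = enzyme with substrate and 100% = substrate without enzyme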
#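 Detection – fluorescence polarization · System – HEK293T-derived human Csn5 enzyme · Controls – substrate-only high control, full reaction low control · Timing – 90 min, room temperature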
# Rpn11 confirm: Rpn11 inhibition confirmation, single concentration | shares compounds with Rpn11 inh | purified human 26S proteasome, Ub4-pepOG fluorescence polarization; proteasome pretreated with epoxomicin | inhibition, % at 20 µM | 29% of 1,900 active | AID 602318
# MMP-2 counter: counter-screen for RPN11 inhibitors: inhibition of human MMP-2 | inhibition, % at 20 µM | recombinant MMP-2, FRET peptide cleavage fluorescence | shares compounds with Rpn11 inh | AID 602330 | 4% of 1,900 active;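 note: human MMP-2 activated beforehand with APMA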
# Target sequence (P08253 whole entry, looked up): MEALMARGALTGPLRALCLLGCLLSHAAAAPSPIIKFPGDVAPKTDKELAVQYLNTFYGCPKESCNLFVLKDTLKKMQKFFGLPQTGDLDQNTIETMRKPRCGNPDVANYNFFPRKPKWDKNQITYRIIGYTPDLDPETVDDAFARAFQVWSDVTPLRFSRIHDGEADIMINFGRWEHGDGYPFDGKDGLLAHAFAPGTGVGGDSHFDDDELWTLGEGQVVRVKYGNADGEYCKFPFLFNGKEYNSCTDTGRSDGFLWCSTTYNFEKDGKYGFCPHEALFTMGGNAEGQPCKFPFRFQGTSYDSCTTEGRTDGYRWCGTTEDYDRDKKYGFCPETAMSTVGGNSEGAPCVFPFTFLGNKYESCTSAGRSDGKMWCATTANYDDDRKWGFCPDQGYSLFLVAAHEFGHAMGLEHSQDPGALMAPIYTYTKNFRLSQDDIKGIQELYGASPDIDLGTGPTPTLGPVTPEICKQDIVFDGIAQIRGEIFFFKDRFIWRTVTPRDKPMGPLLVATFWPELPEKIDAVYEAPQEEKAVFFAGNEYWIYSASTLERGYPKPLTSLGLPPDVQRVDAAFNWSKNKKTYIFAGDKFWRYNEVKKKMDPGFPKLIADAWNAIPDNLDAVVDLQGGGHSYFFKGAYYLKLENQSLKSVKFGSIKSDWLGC
# Thrombin FP: counter-screen for RPN11 inhibitors: inhibition of bovine thrombin | bovine thrombin cleavage of Ub4-pepOG, fluorescence polarization | shares compounds with Rpn11 inh | AID 602333 | inhibition, % at 20 µM | 13% of 1,900 active;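 active = mean inhibition at least 40% at 20 µM, or signal 3 deviations below plate average, so some actives read negative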;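 note: plate controls were thrombin with DMSO for no effect and buffer wells lacking thrombin for full effect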
# The depositor's hits bear a star; . = not tested or not shown. Cut-off read from the data, not from the text of the source, unless noted: active = inhibition above about 40%; inactive = the rest.
SMILES,TPT1 inhibitor,Rpn11 inh,SENP1 inh,HNF4A DNA FP,CSN deneddyl inh,Rpn11 confirm,MMP-2 counter,Thrombin FP
Clc1cccc(Sc2ccc(-c3ccccn3)s2)c1,-0.8,66.7*,-2.2,-37.9,0.2,-11.5,-4.2,-15.5
CN(CC(=O)Nc1ccc(Cl)cc1)C(=O)CCc1nc2sc3c(c2c(=O)[nH]1)CCCC3,23.0,51.8*,-35.0,11.2,13.3,72.3*,-30.9,25.7
CC1=NN(c2ccccc2)C(c2ccco2)C1 (centres undefined),.,-0.3,-4.1,4.3,-1.6,.,.,.
COc1ccc2cc(C(=O)Nc3ccc(Cl)cc3)sc(=O)c2c1OC,3.2,187.7*,-6.7,2.6,22.7,39.1,33.5,-12.4
O=C(NCCS(=O)(=O)N1CCN(c2ccccc2)CC1)c1ccccc1F,0.8,-2.1,3.1,0.5,-0.7,.,.,.
O=C(Nc1ccc(-n2cnnn2)cc1)c1cn2ccccc2n1,0.7,87.1*,28.2,21.0,45.6*,35.9,-111.8,-14.7
O=[N+]([O-])/C(C(=C(Cl)Cl)N1CCN(Cc2ccccc2)CC1)=C1\NCCN1Cc1ccc(Cl)nc1,-11.3,3.8,-2.6,-2.8,0.8,.,.,.
COC(=O)c1cc(CSc2nc3ccccc3c(=O)n2C)oc1C,3.5,4.6,-0.9,-2.4,2.7,.,.,.
Cc1cc(C(F)(F)F)nc(SCCN2CCOCC2)c1C#N,9.3,44.5*,-27.4,28.6,18.9,50.0*,-13.1,29.3
CCc1nc2oc3ccccc3c(=O)c2c(=O)n1-c1ccc(C)cc1,18.7,68.1*,-21.5,-13.2,4.7,46.5*,-18.3,22.3
O=C(/C=C/c1ccnc2ccccc12)c1cccs1,-3.3,1.9,3.4,1.2,18.4,.,.,.
CCOC(=O)/C(C#N)=C\c1ccc(CC)s1,10.7,-1.9,-2.8,-1.2,6.0,.,.,.
O=C(Nc1ccc(Cl)cc1)Nc1ccccc1Sc1ncc([N+](=O)[O-])s1,10.6,43.8*,-7.6,-0.4,11.1,-9.0,30.1,-19.3
Cc1ccc(-c2nn(-c3cccc(F)c3)cc2CNCc2cccnc2)o1,7.1,48.3*,-47.5,22.5,4.5,23.6,-13.4,21.4
CN(CCO)c1ccc(C=NNc2ccc([N+](=O)[O-])cc2S(=O)(=O)Nc2ccccc2C(=O)O)cc1,.,90.0*,78.7,47.2*,23.5,72.9*,-15.0,39.9
CCOC(OCC)c1cc2ccccc2cn1,.,-8.8,-1.0,3.1,2.3,.,.,.
N[C@@H](C(=O)N[C@@H]1C(=O)N2C(C(=O)O)=C(Cl)CS[C@H]12)c1ccccc1,-3.8,-3.0,-27.1,-10.4,7.9,.,.,.
O=C(OC1CC2CC1[C@H]1CCCCN1C2=O)N1CCN(S(=O)(=O)c2ccccc2)CC1 (some centres undefined),.,.,-0.1,-5.4,-3.0,.,.,.
CCN1C(=O)[C@H]2[C@@H](c3ccc(-c4ccc5c(c4)OCO5)c(OC)c3)N[C@@](C)(C(=O)OC)[C@H]2C1=O,.,-2.2,1.5,-3.1,0.8,.,.,.
Cc1ccc(S(=O)(=O)N2[C@H](CC(=O)Oc3ccccc3)OC[C@@H]2C(C)C)cc1,.,.,1.5,2.1,-3.9,.,.,.
CCOc1ccc(CCNC(=O)Cn2c(=O)c3cccn3c3cccnc32)cc1,2.3,41.8*,-39.6,1.9,6.1,1.8,-10.8,-5.0
CCCCc1ccc(NC(=O)CC(C)(C)C)cc1,0.8,-3.5,1.7,-1.8,4.0,.,.,.
CCCCOC(=O)c1ccc(NC(=O)C(CCS(C)(=O)=O)NC(C)=O)cc1 (centres undefined),5.4,35.8*,1.9,4.6,1.7,-15.0,-37.5,-7.9
O=c1cc(N2CCc3ccccc3C2)[nH]c(=O)n1Cc1ccc(F)cc1,-0.8,55.8*,-49.0,1.8,5.4,-2.3,-25.8,-12.9
CCOC(=O)COc1cc2oc(=O)cc(C)c2cc1[N+](=O)[O-],-7.5,-3.3,0.8,1.0,-0.5,.,.,.
SMILES,TPT1 inhibitor,Rpn11 inh,SENP1 inh,HNF4A DNA FP,CSN deneddyl inh,Rpn11 confirm,MMP-2 counter,Thrombin FP
O=C(NCCN1CCN(c2ccccc2)CC1)Nc1ccccc1Br,.,-1.1,2.7,2.5,-0.1,.,.,.
COc1ccc(S(=O)(=O)N2CCC(C(=O)Oc3ccc(C)cc3)CC2)cc1OC,-3.0,7.3,2.5,-0.8,-1.7,.,.,.
Cc1cccc(C(=O)NCC(=O)N2CCN(S(=O)(=O)c3cc(C)ccc3C)CC2)c1,-2.4,4.4,1.1,0.1,-1.4,.,.,.
Cc1ccc([C@@H]2CC(=O)[C@@H]3CN(S(=O)(=O)c4ccc(C)cc4)[C@H](c4ccccc4F)C[C@@H]3N2S(=O)(=O)c2ccc(C)cc2)cc1,.,50.4*,0.0,3.8,2.8,4.8,7.7,-0.3
Cc1ccc(C(=O)NCCCNC(=O)COc2ccc(C)c(C)c2)cn1,-0.5,-6.7,0.3,-2.1,4.0,.,.,.
Oc1[nH]c2ccccc2c1N=Nc1nc2ccccc2s1,9.7,38.7*,41.0*,2.5,4.3,14.0,-15.8,33.2
O=C(NCCN1CCCCCC1)c1ccc(CS(=O)(=O)c2ccc(Br)cc2)o1,-1.5,53.3*,-39.1,6.6,5.3,31.7,14.4,13.1
CC(C)(C)OC(=O)C[C@H]1C/C=C\C[C@H](CC(=O)NCCO)C(=O)NCCOC1=O,.,-4.2,1.3,-0.3,-3.4,.,.,.
CCc1ccc(-n2c(O)c(C=NCCN(CC)CC)c(=O)[nH]c2=O)cc1,.,75.2*,-19.5,14.4,35.2*,38.5,-38.2,19.5
COC(=O)c1ccc(NC(=O)Cn2nc(-c3ccncc3)nc2SCC(=O)Nc2nccs2)cc1,9.4,33.7*,-7.2,8.5,7.5,22.2,-14.5,6.8
Cc1ccc2c(c1)N(CC(=O)N1CCCCC1)C(=O)C(C)O2 (centres undefined),-0.7,-1.6,1.3,-2.6,5.1,.,.,.
CCOc1ccc2nc(N3C(=O)/C(=C/c4ccc(Cl)cc4)NC3=S)sc2c1,.,47.1*,33.4*,-43.7,2.4,31.4,-5.5,-0.1
CCN(CC(=O)Nc1c(F)cccc1F)C(=O)CCc1nc2sc3c(c2c(=O)[nH]1)CCCC3,15.9,68.4*,-24.3,2.4,27.3,64.0*,-3.0,40.9*
CCN(CC)S(=O)(=O)c1cccc(NC(=O)COc2ccc(F)cc2Br)c1,-0.8,45.8*,-1.2,-4.1,-1.5,0.7,26.2,-3.3
O=C(CSc1nc2ccccc2c(=O)[nH]1)N1CCN(S(=O)(=O)c2ccccc2)CC1,-1.0,3.4,-0.2,-4.1,0.6,.,.,.
O=C(NCCCN1CCCCCC1)c1ccc(CS(=O)(=O)Cc2ccccc2F)o1,.,72.9*,-10.8,127.6,97.2*,74.8*,-436.4,2.7
CCCCc1ccc(NC(=O)CC(C)=O)cc1,0.6,59.1*,5.1,1.4,1.6,-14.2,24.1,-19.8
